The results in this text go back to PMC9898158 (Structure (London, England : 1993), 2022).

Where a name gives a salt, the structure may show the parent alone. Read-outs that look alike come from different tables or passages of the source.

The subject of assay [1] is HEK293 T-REx CLPP−/− cells. Nature of the assay: Growth inhibition profiling. The following applies: read-out: IC50 (nM), HEK293 T-REx CLPP−/−. The class given is cell-based, human.
Another assay has as its system MDA-MB-231 CLPX−/− cells. Nature of the assay: Growth inhibition profiling. The class given is cell-based, human. The following applies: read-out: IC50 (nM), MDA-MB-231 CLPX−/−.
Another assay relates to MDA-MB-231 CLPP−/− cells. Nature of the assay: Growth inhibition profiling. The class given is cell-based, human. The following applies: read-out: IC50 (nM), MDA-MB-231 CLPP−/−.
The test system of assay [2] is TFAM and Grp75 levels in MDA-MB-231 CLPP−/− cells. Nature of the assay: Western blot of TFAM and Grp75, MDA-MB-231 CLPP−/−. The class given is cell-based, human. The settings on record: 1 μM, 24 hours. The gist of the method: (§1)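 MDA-MB-231 cells (WT or CLPP−/−) were grown in DMEM/F-12 with 10% FBS and 2 mM L-glutamine. They were treated for 24 hours with 1 μM test compound or 6 μM of a reference compound. Pellets were sonicated in Dulbecco's PBS and protein was equalized. TFAM and Grp75 were detected by SDS-PAGE, transfer to PVDF and western blotting, imaged by film.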
A general note: Immunoblotting shows a protein as a band on a membrane.

The subject of the next assay is HEK293 T-REx WT cells. Nature of the assay: Growth inhibition profiling. The class given is cell-based, human. The settings on record: read-out: IC50 (nM), HEK293 T-REx WT.
Assay [3] relates to TFAM and Grp75 levels in MDA-MB-231 WT cells. Nature of the assay: Western blot of TFAM and Grp75, MDA-MB-231 WT. The class given is cell-based, human. The settings on record: 1 μM, 24 hours. The gist of the method: as §1
For another assay, the target named is human ClpP (Homo sapiens, UniProt Q16740). As to the kind of experiment: Casein-FITC degradation assay. The class given is biochemical. The settings on record: for Casein-FITC degradation h (at 2.5 μM ClpP): Hill coefficient, 2.5 μM ClpP protomer.
human ClpP, sequence (Q16740 57-277): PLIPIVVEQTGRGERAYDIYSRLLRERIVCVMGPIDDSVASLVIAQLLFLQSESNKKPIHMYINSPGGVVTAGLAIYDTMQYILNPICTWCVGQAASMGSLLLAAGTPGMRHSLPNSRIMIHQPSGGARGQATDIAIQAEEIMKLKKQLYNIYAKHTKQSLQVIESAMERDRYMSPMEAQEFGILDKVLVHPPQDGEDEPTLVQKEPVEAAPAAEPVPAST
A further assay has as its system MDA-MB-231 WT cells. Nature of the assay: Growth inhibition profiling. The class given is cell-based, human. The following applies: read-out: IC50 (nM), MDA-MB-231 WT.
Assay [4] has as its system HEK293 T-REx CLPX−/− cells. Nature of the assay: Growth inhibition profiling. The class given is cell-based, human. The settings on record: read-out: IC50 (nM), HEK293 T-REx CLPX−/−.
Assay [5] relates to WT and CLPP−/− MDA-MB-231 cells. As to the kind of experiment: Apoptotic onset check. The class given is cell-based, human. An outline of the steps:
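WT and CLPP−/− MDA-MB-231 cells in DMEM/F-12 with 10% FBS and 2 mM L-glutamine were exposed to 1 μM test compound or DMSO for 24 hours. Morphology was checked by light microscopy and nuclei by DAPI fluorescence. Positive control was 2 μM doxorubicin or DMSO for 72 hours. Lysates were made by sonication in Dulbecco's PBS and protein-equalized, then run on SDS-PAGE, immunoblotted on PVDF and imaged on film.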

In the next assay the test system is MDA-MB-468. Nature of the assay: One-dose NCI-60 screen, MDA-MB-468. The class given is cell-based, human. The following applies: 10 μM, 48-hour exposure. An outline of the steps:
(§2)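 Run by NCI DCTD. Cells were seeded at 5,000–40,000/well in RPMI 1640 with 5% FBS and 2 mM L-glutamine and grown 24 h at 37 °C, 5% CO2. Test compound was added at 10 μM final for 48 h, with a time-zero plate kept. Cells were fixed with cold TCA (10% final for adherent, 16% for non-adherent) and stained with 0.4% SRB. Growth was calculated from A515 at 0 and 48 h.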

In another assay the test system is MDA-MB-231. As to the kind of experiment: One-dose NCI-60 screen, MDA-MB-231. The class given is cell-based, human. The settings on record: 10 μM, 48-hour exposure.
The next assay concerns COLO205. Nature of the assay: One-dose NCI-60 screen, COLO205. The class given is cell-based, human. The following applies: 10 μM, 48-hour exposure. An outline of the steps: as §2
Assay [6] deals with ClpP (substrate TFAM lacking the MTS) (Homo sapiens, UniProt Q16740). As to the kind of experiment: In vitro degradation assay using TFAM. The class given is biochemical. The following applies: 20 μM compound, 13.5 μM TFAM, 15.5 μM ClpP, 37 °C, 0-5 h.
ClpP (substrate TFAM lacking the MTS), sequence (Q16740 57-277): as above
The mark [7] stands for this setting: Homo sapiens, HEK293-T-REx, 72 h.

Turning to `C#Cc1cccc(CN2CCC3=C(C2)C(=O)N(Cc2ccc(Cl)cc2)C2=NCCN23)c1` [TR-27], the IC50 in [1] (72 hr, SRB assay) was > 1000 nM; in the assay on MDA-MB-231 CLPX−/− cells (72 hr, SRB assay) it was 98.9 ± 1.7 nM; in the assay with MDA-MB-231 CLPP−/− cells (72 hr, SRB assay), > 1000 nM; in the assay with HEK293 T-REx WT cells (72 hr, SRB assay) it was 46.1 ± 1.3 nM; in the assay on MDA-MB-231 WT cells (72 hr, SRB assay), 90.7 ± 1.7 nM; in [4] (72 hr, SRB assay), 57.7 ± 3.4 nM. For the same compound, the “levels of TFAM and Grp75” value in [2] is reported as “unchanged”; in assay [3], “reduced”. Besides, at human ClpP, the “Casein-FITC degradation h (at 2.5 μM ClpP)” value (shortened to “Casein-FITC degradation h”) is on record as 8.1 ± 1.2. Moreover, in assay [5] (1 μM, 24 hours), the ClpX level entry is listed as “reduced”. Further, in assay [5] (1 μM, 24 hours), the “signs of apoptosis (morphology, nuclear integrity, Mcl1, caspases 9, 3, 8)” value is “absence of significant apoptosis”.

Turning to `Cn1c2c(c(=O)n(Cc3ccc(Cl)cc3)c1=O)CN(Cc1cccc(C#N)c1)CC2` [TR-57, 3-((3-(4-chlorobenzyl)-1-methyl-2,4-dioxo-1,2,3,4,7,8-hexahydropyrido[4,3-d]pyrimidin-6(5H)-yl)methyl)benzonitrile], the IC50 was > 1000 nM in assay [1] (setting [7]); 19.9 ± 0.3 nM in the assay on MDA-MB-231 CLPX−/− cells (Homo sapiens, MDA-MB-231, 72 h); > 1000 nM in the assay on MDA-MB-231 CLPP−/− cells (Homo sapiens, MDA-MB-231, 72 h); 8.9 ± 0.2 nM in the assay on HEK293 T-REx WT cells (setting [7]); 19.3 ± 0.2 nM in the assay on MDA-MB-231 WT cells (Homo sapiens, MDA-MB-231, 72 h); 11.8 ± 0.4 nM in assay [4] (setting [7]). In addition, the figures for the lethality in the assay on MDA-MB-468 and in the assay with COLO205 were 15% and 41%, respectively. This compound registered a growth suppression in the assay on MDA-MB-231 of 68%. This compound showed a Kd at human ClpP of 0.0155 ± 0.012 µM. Further, at human ClpP, the “Casein-FITC degradation h” value worked out at 9.4 ± 7.8.

For `N#Cc1cccc(CN2CCC3=C(C2)C(=O)N(Cc2ccc(Cl)cc2)C2=NCCN23)c1` [TR-65, 3-((4-(4-Chlorobenzyl)-5-oxo-1,2,4,5,8,9-hexahydroimidazo[1,2-a]pyrido[3,4-e]pyrimidin-7(6H)-yl)methyl)benzonitrile], the IC50 in assay [1] (setting [7]) is > 1000 nM; with MDA-MB-231 CLPX−/− cells (Homo sapiens, MDA-MB-231, 72 h), 9.4 ± 0.2 nM; in the assay on MDA-MB-231 CLPP−/− cells (Homo sapiens, MDA-MB-231, 72 h), > 1000 nM; with HEK293 T-REx WT cells (setting [7]), 9.8 ± 0.3 nM; with MDA-MB-231 WT cells (Homo sapiens, MDA-MB-231, 72 h) it was 9.4 ± 0.2 nM; in assay [4] (setting [7]), 11 ± 0.2 nM. The Kd on human ClpP turned out to be 0.0233 ± 0.0091 µM. Moreover, the “Casein-FITC degradation h” value at human ClpP was 10.9 ± 2.5. Also, the “degradation of TFAM by compound-activated ClpP” value in assay [6] is given as “degradation of TFAM by TR-activated ClpP in a time-dependent manner”.

In the case of `N#Cc1cccc(CN2CCc3ncn(Cc4ccc(Cl)cc4)c(=O)c3C2)c1` [TR-107], the IC50 in assay [1] (72 hr, SRB assay) was > 1000 nM; with MDA-MB-231 CLPX−/− cells (72 hr, SRB assay) it was 27.4 ± 0.8 nM; with MDA-MB-231 CLPP−/− cells (72 hr, SRB assay), > 1000 nM; in the assay with HEK293 T-REx WT cells (72 hr, SRB assay) it was 22.8 ± 0.7 nM; in the assay with MDA-MB-231 WT cells (72 hr, SRB assay) it was 29.4 ± 0.2 nM; in assay [4] (72 hr, SRB assay), 27 ± 2 nM. The compound further registered a lethality in the assay with MDA-MB-468 of 22%. For the same compound, the growth suppression in the assay with MDA-MB-231 is 73%. On human ClpP, the “Casein-FITC degradation h” value is given as 5.5 ± 0.7.

As to `N#Cc1cccc(CN2CCc3ncn(Cc4ccc(Br)cc4)c(=O)c3C2)c1` [TR-133, 3-([3-[(4-bromophenyl)methyl]-4-oxo-3H,4H,5H,6H,7H,8H-pyrido[4,3-d]pyrimidin-6-yl]methyl)benzonitrile], the IC50 in assay [1] (setting [7]) was > 1000 nM; with MDA-MB-231 CLPX−/− cells (Homo sapiens, MDA-MB-231, 72 h) it was 29.5 ± 0.7 nM; with MDA-MB-231 CLPP−/− cells (Homo sapiens, MDA-MB-231, 72 h) it was > 1000 nM; with HEK293 T-REx WT cells (setting [7]), 20.7 ± 0.7 nM; in the assay with MDA-MB-231 WT cells (Homo sapiens, MDA-MB-231, 72 h) it was 27.8 ± 0.4 nM; in assay [4] (setting [7]), 26 ± 2 nM. The Kd on human ClpP is 0.0291 ± 0.0078 µM. On human ClpP, the “Casein-FITC degradation h” value stood at 6.2 ± 1.3.

As for `COc1cccc2c1C(=O)c1c(O)c3c(c(O)c1C2=O)C[C@@](O)(C(=O)CO)C[C@@H]3O[C@H]1C[C@H](N)[C@H](O)[C@H](C)O1` [doxorubicin, doxorubicin hydrochloride, reference compound], the “caspase 9 cleavage” value in assay [5] (2 μM, 72 hrs, positive control) is “clearly showed caspase 9 cleavage”.

For orientation: Kd means the concentration at which binding is half-saturated.
